This test deals with Protease (Human immunodeficiency virus 1) (UniProt Q9YQ12). Briefly: Inhibition of HIV1 protease assessed as substrate cleavage by cell free assay. In outline:
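Cell-free fluorometric protease assay: compound (1–100 μM) was premixed with 2 μM quenched HIV-1 protease substrate 1. Background fluorescence (ex 340/em 490 nm) was read every 5 s for 5 min. HIV-1 protease was then added at 1.5% and cleavage followed for a further 5 min. LPV and EFV served as controls.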

The text below walks through data of ChEMBL document CHEMBL1240369, “Antiviral efficacy of the novel compound BIT225 against HIV-1 release from human macrophages” (Antimicrob Agents Chemother, 2010).

The source made the active and inactive calls. No cut-off for these calls is given here.

Sequence of Protease (Human immunodeficiency virus 1) (Q9YQ12 as listed by the source): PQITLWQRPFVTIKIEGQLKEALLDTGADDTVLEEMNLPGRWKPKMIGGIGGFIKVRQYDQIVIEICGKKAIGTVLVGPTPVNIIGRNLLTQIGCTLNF

For `Cc1cccc(C)c1OCC(=O)N[C@@H](Cc1ccccc1)[C@@H](O)C[C@H](Cc1ccccc1)NC(=O)[C@H](C(C)C)N1CCCNC1=O`, the outcome was Active. Turning to `O=C1Nc2ccc(Cl)cc2[C@@](C#CC2CC2)(C(F)(F)F)O1`, the result was inactive.
